Key:
[1] = target: T1, Serine/threonine-protein kinase A-Raf (Homo sapiens) (UniProt P10398); assay: Inhibition of human recombinant ARAF at 500 nM in presence of ATP by radiometric assay relative to control
T1 sequence (whole entry): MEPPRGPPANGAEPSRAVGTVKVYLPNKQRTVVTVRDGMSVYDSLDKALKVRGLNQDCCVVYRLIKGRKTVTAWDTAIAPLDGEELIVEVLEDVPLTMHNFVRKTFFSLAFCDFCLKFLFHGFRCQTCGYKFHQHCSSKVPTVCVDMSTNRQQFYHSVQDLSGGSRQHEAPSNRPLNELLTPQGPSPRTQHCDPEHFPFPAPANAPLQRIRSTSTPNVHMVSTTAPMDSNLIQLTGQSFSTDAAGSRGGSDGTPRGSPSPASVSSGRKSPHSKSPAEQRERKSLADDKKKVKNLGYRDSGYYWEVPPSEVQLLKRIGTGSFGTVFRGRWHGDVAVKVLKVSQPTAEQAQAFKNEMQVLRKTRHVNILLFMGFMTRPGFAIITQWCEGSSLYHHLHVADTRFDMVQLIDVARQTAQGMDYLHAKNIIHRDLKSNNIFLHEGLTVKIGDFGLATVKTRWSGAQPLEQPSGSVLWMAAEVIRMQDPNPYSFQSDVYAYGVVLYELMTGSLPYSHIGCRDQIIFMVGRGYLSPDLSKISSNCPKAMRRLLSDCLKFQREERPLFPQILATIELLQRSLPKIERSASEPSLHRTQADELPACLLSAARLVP
In short: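 Panel of 327 recombinant human kinases, each assayed in vitro by radiometric activity assay in duplicate at a single inhibitor concentration per compound, chosen with reference to its ULK1 inhibition. Activity remaining was expressed as percent of vehicle control, and percent inhibition was calculated as 100 minus percent activity remaining.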

[2] = target: T2, Serine/threonine-protein kinase DCLK3 (Homo sapiens) (UniProt Q9C098); assay: Inhibition of human recombinant DCAMKL3 at 15 nM related to control ULK1
T2 sequence (whole entry): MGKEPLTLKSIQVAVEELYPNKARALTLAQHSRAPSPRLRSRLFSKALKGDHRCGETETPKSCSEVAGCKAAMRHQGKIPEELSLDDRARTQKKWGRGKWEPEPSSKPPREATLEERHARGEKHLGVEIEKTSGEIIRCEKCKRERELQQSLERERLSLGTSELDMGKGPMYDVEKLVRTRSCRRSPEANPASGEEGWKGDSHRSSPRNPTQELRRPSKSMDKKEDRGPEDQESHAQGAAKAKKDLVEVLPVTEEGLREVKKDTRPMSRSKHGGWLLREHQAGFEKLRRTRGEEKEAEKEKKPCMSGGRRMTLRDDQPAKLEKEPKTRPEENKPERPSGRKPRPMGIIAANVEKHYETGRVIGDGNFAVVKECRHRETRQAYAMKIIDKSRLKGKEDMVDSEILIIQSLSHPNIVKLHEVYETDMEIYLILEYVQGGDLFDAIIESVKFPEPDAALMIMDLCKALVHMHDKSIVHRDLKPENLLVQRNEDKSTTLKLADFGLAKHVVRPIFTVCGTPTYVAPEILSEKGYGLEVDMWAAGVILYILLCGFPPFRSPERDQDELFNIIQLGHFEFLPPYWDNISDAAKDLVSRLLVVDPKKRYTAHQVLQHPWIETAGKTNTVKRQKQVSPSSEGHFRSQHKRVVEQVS

[3] = target: Mitogen-activated protein kinase 1 (Homo sapiens) (UniProt P28482); assay: Inhibition of human recombinant Erk2 at 15 nM in presence of ATP by radiometric assay relative to control
[4] = target: LIM domain kinase 1 (Homo sapiens) (UniProt P53667); assay: Inhibition of human recombinant LIMK1 at 15 nM in presence of ATP by radiometric assay relative to control
[5] = target: T3, Serine/threonine-protein kinase Sgk2 (Homo sapiens) (UniProt Q9HBY8); assay: Inhibition of human recombinant SGK2 at 15 nM related to control ULK1
T3 sequence (whole entry): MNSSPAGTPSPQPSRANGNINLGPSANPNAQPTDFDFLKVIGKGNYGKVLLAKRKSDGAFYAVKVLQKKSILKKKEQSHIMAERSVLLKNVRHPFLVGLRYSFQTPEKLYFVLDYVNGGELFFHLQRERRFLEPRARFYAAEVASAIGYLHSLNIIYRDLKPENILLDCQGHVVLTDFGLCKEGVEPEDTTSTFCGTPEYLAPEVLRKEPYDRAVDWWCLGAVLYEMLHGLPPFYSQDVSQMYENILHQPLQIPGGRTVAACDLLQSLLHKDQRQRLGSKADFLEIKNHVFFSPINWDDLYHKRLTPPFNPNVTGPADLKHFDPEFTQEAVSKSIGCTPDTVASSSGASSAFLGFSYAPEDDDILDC

LIM domain kinase 1 (Homo sapiens), sequence (P53667 whole entry, looked up, the tested form may be a part): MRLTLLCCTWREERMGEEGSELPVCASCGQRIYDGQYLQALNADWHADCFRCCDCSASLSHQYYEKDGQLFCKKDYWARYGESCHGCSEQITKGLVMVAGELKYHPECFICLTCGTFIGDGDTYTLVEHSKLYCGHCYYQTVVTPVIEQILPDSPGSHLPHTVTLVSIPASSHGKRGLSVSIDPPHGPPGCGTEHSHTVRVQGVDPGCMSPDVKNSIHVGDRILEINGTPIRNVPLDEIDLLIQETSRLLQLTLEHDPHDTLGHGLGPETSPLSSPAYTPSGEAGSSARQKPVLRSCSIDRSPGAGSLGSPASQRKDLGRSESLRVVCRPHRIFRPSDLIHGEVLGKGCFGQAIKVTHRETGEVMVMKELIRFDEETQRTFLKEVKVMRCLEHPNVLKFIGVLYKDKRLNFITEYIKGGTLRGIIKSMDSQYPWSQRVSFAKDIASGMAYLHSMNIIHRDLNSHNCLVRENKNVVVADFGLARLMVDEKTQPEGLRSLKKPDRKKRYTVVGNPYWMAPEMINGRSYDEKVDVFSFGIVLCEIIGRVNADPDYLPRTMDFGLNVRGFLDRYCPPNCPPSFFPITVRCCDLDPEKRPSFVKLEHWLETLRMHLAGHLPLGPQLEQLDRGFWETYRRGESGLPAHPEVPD
Mitogen-activated protein kinase 1 (Homo sapiens), sequence (P28482 whole entry, the tested form may be a part): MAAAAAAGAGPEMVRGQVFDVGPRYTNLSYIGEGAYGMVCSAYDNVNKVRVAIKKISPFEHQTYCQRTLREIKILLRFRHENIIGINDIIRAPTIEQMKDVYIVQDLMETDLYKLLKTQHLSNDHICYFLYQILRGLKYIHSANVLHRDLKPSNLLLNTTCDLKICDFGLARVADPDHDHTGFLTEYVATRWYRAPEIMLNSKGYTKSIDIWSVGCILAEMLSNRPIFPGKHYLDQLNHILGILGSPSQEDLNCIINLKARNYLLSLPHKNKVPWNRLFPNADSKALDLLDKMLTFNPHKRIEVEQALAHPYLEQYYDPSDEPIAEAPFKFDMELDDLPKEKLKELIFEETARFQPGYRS

| inhibition [1] [%] | fold change (FC) [2] | inhibition [3] [%] | inhibition [4] [%] | fold change (FC) [5] | Structure (SMILES) |
| --- | --- | --- | --- | --- | --- |
| 0 | – | – | – | – | CNC(=O)c1ccccc1Oc1nc(Nc2cc(OC)c(OC)c(OC)c2)ncc1Br |
| – | 0.4 | 0 | 56 | 0 | CC(C)[C@H](NC(=O)c1cc(-c2cnn3cc(-c4ccc(OCCN5CCCCC5)cc4)cnc23)cs1)C(F)(F)F |

From ChEMBL document CHEMBL5653631, “A Potent and Selective ULK1 Inhibitor Suppresses Autophagy and Sensitizes Cancer Cells to Nutrient Stress” (iScience, 2018)
